# Screening data as filed in PubChem.
# Sampled rows, rich in hits. Any-hit rate of the full collection: about 0.97%.
# TNF necrop inh: inhibitors of TNF-alpha induced necroptosis in Jurkat FADD-/- cells; 220,000 tested, 0.068% active; activation (protection from cell death), % at 10 µM; Jurkat FADD-/- TNF necroptosis rescue, ATP luminescence, 24 h; 0 = TNF only, 100 = no-TNF cells;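 active = activation, meaning protection from cell death, of at least 50% relative to plate controls; inactive = activation below 50%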;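 also: necroptosis triggered by 40 ng/mL TNF-alpha added together with compound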
# Mdm2 ligase inh: inhibitors of human Mdm2 E3 ubiquitin ligase; Q00987; cell-based MDM2 ubiquitination luciferase reporter, 2 h; 0 = plate control, 100 = twice control, blank-subtracted; signal enhancement, % at 5 µM; 210,000 tested, 0.11% active; AID 1230;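 active = signal enhancement of 30% or more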;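 also: luminescence tracks abundance of the self-degrading MDM2-luciferase fusion protein; higher signal means inhibition of MDM2 E3 ligase activity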
# Target sequence (Q00987 whole entry, looked up, the tested form may be a part): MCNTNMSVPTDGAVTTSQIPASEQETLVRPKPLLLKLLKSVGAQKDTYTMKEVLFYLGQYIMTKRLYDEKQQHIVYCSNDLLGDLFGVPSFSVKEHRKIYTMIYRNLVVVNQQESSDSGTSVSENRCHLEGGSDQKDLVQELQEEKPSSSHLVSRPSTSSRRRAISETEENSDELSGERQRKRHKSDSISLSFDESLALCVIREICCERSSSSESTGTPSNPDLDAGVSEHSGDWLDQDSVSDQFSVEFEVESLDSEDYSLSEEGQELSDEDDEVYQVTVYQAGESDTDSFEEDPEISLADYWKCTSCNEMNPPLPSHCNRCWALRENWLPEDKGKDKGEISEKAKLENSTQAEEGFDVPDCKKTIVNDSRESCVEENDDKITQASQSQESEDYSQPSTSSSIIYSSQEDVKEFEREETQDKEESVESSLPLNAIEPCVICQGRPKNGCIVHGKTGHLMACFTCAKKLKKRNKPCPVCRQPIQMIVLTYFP
#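 Test system: mammalian cells stably expressing self-ubiquitinating, self-degrading MDM2 E3–luciferase fusion; Amount: 2000 cells in each well; Medium: DMEM; Schedule: 4 h settle plus 2 h compound, 37 °C; Technique: SteadyLite luciferase luminescence after 15 min room-temperature reagent incubation; Benchmarks: plate control and blank wells.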
# L929 necroptosis: L929 zVAD cell death inhibition; AID 1377; 220,000 tested, 0.38% active; viability rescue, % at 10 µM; L929 zVAD necroptosis rescue, ATP luminescence, 24 h; with zVAD 60 µM;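 active = activation, scaled between plate controls, above about 75%, limit read from the data; inactive = activation under that limit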;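 also: 0% = zVAD with DMSO and 100% = DMSO alone without zVAD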
# B2AR ag: agonists of human beta-2 adrenergic receptor inducing internalization; P07550; Am2.2-beta2AR cells, FAP receptor internalization, flow cytometry; response, % (no concentration beside the values); 340,000 tested, 0.43% active;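 active = response above a set limit, near 3 SD of response in nonfluorescent compounds, cut at about 42% in these data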
# Dynein transport: dynein cargo transport inhibition | 3617.4 mouse cells, GR-EGFP nuclear translocation imaging; test concentration mostly 20 µM; stimulated with dexamethasone, 1 µM; hits give low values | z-score, hits read low | AID 1381 | 220,000 tested, 0.47% active;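 active = plate z-score of nuclear minus cytoplasmic receptor signal below a set negative limit, without overly bright fluorescence or cell loss, cut at about -3.5 in these data, passing the limit was not always enough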;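 also: z-score of nuclear minus cytoplasmic ring GR-EGFP intensity difference per well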
#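 Medium: Induction medium lacking tetracycline, stripped serum | Probe or stimulus: 1.0 µM final dexamethasone stimulus | Schedule: 48 h induction, then 1 h compound, then 30 min agonist, 37 °C | Signal: Automated 10x imaging of fixed Hoechst-stained cells | Evaluation: Per-cell GR-EGFP intensity, nucleus versus surrounding cytoplasmic ring, well-averaged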
# Dynein confirm: dynein cargo transport inhibition, confirmation; shares compounds with Dynein transport; 3617.4 GR-EGFP nuclear translocation imaging, dexamethasone-induced; calls only at 20 µM; 1,000 tested, 69% active;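 active = inhibition of receptor movement into the nucleus at or above a set limit in both runs, with normal cell brightness and cell count; inconclusive = limit reached in only one run, brightness and count normal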;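 also: dexamethasone at 1 µM final in well for 30 min; nuclear minus cytoplasmic GR-EGFP mean intensity difference in channel 2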
# An asterisk follows results filed as active; i = inactive; ? = inconclusive; . = not tested or not shown; + = active, no number.
SMILES,TNF necrop inh,Mdm2 ligase inh,L929 necroptosis,B2AR ag,Dynein transport,Dynein confirm
CC(=O)/C=C/n1c(=S)oc2ccccc21,23,51*,12,.,-4.1*,+
Cc1cc(O)c(C(C)C)cc1N=Nc1ccccc1C(=O)O,-4,-17,2,9,-0.24,.
CC1CN(S(=O)(=O)c2ccc(C(=O)Nc3ccc(S(=O)(=O)Nc4nccs4)cc3)cc2)CC(C)O1 (stereo unspecified),2,3,1,-2,-0.12,.
Cc1ccccc1CSc1nc2ccccc2c(=O)[nH]1,2,-5,2,7,0.54,.
CC1(C)Cc2c(sc3c4nnnn4c4nnnn4c23)CO1,-17,0,1,.,-4.7*,i
NC(=O)C1CCN(C(=O)c2ccc3c(c2)S(=O)(=O)c2ccccc2C3=O)CC1,.,.,.,-8,.,.
N#CC1=C(N)N(c2ccccc2)C(c2cccc([N+](=O)[O-])c2)C1(C#N)C#N (stereo unspecified),-4,-7,0,15,-3.7*,+
COc1ccc2[nH]c3c(c2c1)CCN1C(=O)C(CC(=O)NCCc2ccccn2)C[C@H](C(=O)N2CCCCC2)[C@@]31C (stereo partly specified),.,.,.,-1,.,.
Cc1ccc2nc(SCC(=O)c3c(N)n(C)c(=O)n(C)c3=O)[nH]c2c1,0,-7,8,1,-0.52,.
COc1ccc(CCNCC(C)c2ccccc2)cc1 (stereo unspecified),.,.,.,-5,.,.
COc1ccc(-c2csc(N3CCSCC3)n2)cc1,.,.,.,-15,.,.
O=S1(=O)CC=C(CSC(=S)NC2CCS(=O)(=O)C2)C1 (stereo unspecified),-6,.,-3,18,-4.8*,+
N#CC1=C(N)Oc2cc(O)ccc2C1c1ccccc1 (stereo unspecified),-11,0,-2,-7,0.78,.
COc1ccc(C(=O)CN(Cc2ccccc2)C2=NCCS2)cc1,2,-9,-1,2,-0.53,.
CC(C(Sc1ccccc1N)c1ccccc1)[N+](=O)[O-] (stereo unspecified),-20,-15,23,33,-5.5*,+
CC(C)(C)C(=O)/C(C#N)=C/c1cccs1,1,-5,-1,0,0.27,.
C=CCSc1nnc(C)c(/C=C/Nc2ccc(Cl)cc2)n1,-3,-3,-1,-89,-7.7,+
COc1ccc([N+](=O)[O-])c(S(=O)(=O)c2ccccc2)n1,-30,-10,55,51*,-5.5*,+
COc1cccc(CN2CCNC(=O)C2CC(=O)N2CCCCO2)c1OC (stereo unspecified),0,6,0,-4,-1.4,.
CC(C)(C)c1ccc(C(=O)CC(Sc2ccc(Cl)cc2)C(=O)O)cc1 (stereo unspecified),-12,-4,-1,6,-4.6*,+
CC(C)OCCCNC(=O)NC12CC3CC(CC(C3)C1)C2,1,-1,0,9,-1.3,.
CC(c1ccccc1)N1CCN(C(=O)CCl)CC1 (stereo unspecified),-7,-5,0,6,-4.9*,i
O=C1Nc2ccccc2/C1=C/c1ccccc1F,.,.,.,11,.,.
O=C(Sc1ccccc1)c1cccc(Cn2cc(C(F)(F)F)ccc2=O)c1,-18,-14,0,0,-3.9*,+
COc1ccccc1NC1=C(NC(C)=O)C(=O)c2ccccc2C1=O,-3,-5,0,6,-5.1*,?
O=C(/C=C/c1ccc(Cl)cc1)c1cccnc1,-15,-5,0,-9,-5.1*,+
COCCNC(=O)/C(C#N)=C/C=C/c1ccccc1[N+](=O)[O-],7,2,71,12,-3.5*,+
CCOc1cc(/C=C2\C(=O)N(CCc3ccc(OC)c(OC)c3)C(C)=C2C(=O)OC)ccc1O,6,.,0,6,-4*,i
Cc1cc(C)c(C)c(S(=O)(=O)ON2C(=O)c3ccccc3C2=O)c1C,-4,-8,0,33,-4.3*,+
